According to article PMC8172216 (Pharmaceutical Biology, 2021):

What was measured:
[1] = Pharmacokinetics of saponins in rat plasma after oral gavage of raw; format: in vivo, Sprague–Dawley rats; conditions: for AUC0–t: SD rats, oral administration of SPN extract 1.0 g/kg; for AUC(0-t) / AUC(0-inf) / Cmax / Tmax / half-life: male, Sprague-Dawley, rat, plasma, po, 1 g/kg, oral gavage of raw P. notoginseng aqueous extract 1 g/kg, n = 6, mean ± SD; for AUC(0-t): AUC0–t; for AUC(0-t) / AUC(0-inf) / Cmax / Tmax: male SD rats; for AUC(0-inf): AUC0–∞; for half-life: t1/2, male SD rats; for time in which the maximum plasma concentration was achieved: after oral administration of RPN or SPN aqueous extract
How it was run: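 Male SD rats (200–250 g, n = 6/group) were acclimatised for 7 d and fasted overnight with water. They received a single oral gavage of aqueous extract at 1 g/kg (5 mL/kg). Heparinized orbital blood was taken pre-dose and at 5 min to 48 h, then centrifuged and stored at −40 °C. Plasma was methanol-precipitated with theophylline internal standard and analysed by MRM. Cmax and Tmax were read directly; AUC and t1/2 were non-compartmental; results are mean ± SD.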

[2] = ref Ma et al. [2021]; cited from earlier work

AUC0–t [1]	AUC(0-t) [1]	AUC(0-inf) [1]	Cmax [1]	Tmax [1]	half-life [1]	time in which the maximum plasma concentration was achieved ([1]; rats)	AUC0–t and Cmax, steamed versus raw group ([1]; oral dose of raw and steamed P. notoginseng aqueous extracts, rats)	SMILES	detection in rat plasma ([1]; after oral administration of P. notoginseng extracts, rats, listed as GRg5)	bioavailability [2]
1396.89 ± 595.14 ng/h/mL	3630 ± 569 ng·h/mL	4170 ± 733 ng·h/mL	164 ± 28.8 ng/mL	8.67 ± 2.73 h	13.9 ± 1.71 h	–	–	CC(C)=CCC[C@](C)(O[C@@H]1O[C@H](CO)[C@@H](O)[C@H](O)[C@H]1O)[C@H]1CC[C@]2(C)[C@@H]1[C@H](O)C[C@@H]1[C@@]3(C)CC[C@H](O[C@@H]4O[C@H](CO)[C@@H](O)[C@H](O)[C@H]4O[C@@H]4O[C@H](CO)[C@@H](O)[C@H](O)[C@H]4O)C(C)(C)[C@@H]3CC[C@]12C [Rd, ginsenoside Rd]	–	–
5094.06 ± 1453.14 ng/h/mL	15100 ± 2380 ng·h/mL	15200 ± 2440 ng·h/mL	997 ± 144 ng/mL	8.67 ± 1.63 h	9.58 ± 1.11 h	–	–	CC(C)=CCC[C@](C)(O[C@@H]1O[C@H](CO[C@@H]2O[C@H](CO)[C@@H](O)[C@H](O)[C@H]2O)[C@@H](O)[C@H](O)[C@H]1O)[C@H]1CC[C@]2(C)[C@@H]1[C@H](O)C[C@@H]1[C@@]3(C)CC[C@H](O[C@@H]4O[C@H](CO)[C@@H](O)[C@H](O)[C@H]4O[C@@H]4O[C@H](CO)[C@@H](O)[C@H](O)[C@H]4O)C(C)(C)[C@@H]3CC[C@]12C [Rb1, ginsenoside Rb1]	–	–
–	87.7 ± 20.7 ng·h/mL	91.7 ± 19.7 ng·h/mL	28.1 ± 13.1 ng/mL	1.24 ± 0.49 h	3.16 ± 1.73 h	≤ 1.63 h	no significantly difference	CC(C)=CCC[C@](C)(O[C@@H]1O[C@H](CO)[C@@H](O)[C@H](O)[C@H]1O)[C@H]1CC[C@]2(C)[C@@H]1[C@H](O)C[C@@H]1[C@@]3(C)CC[C@H](O)C(C)(C)[C@@H]3[C@@H](O[C@@H]3O[C@H](CO)[C@@H](O)[C@H](O)[C@H]3O[C@@H]3O[C@@H](C)[C@H](O)[C@@H](O)[C@H]3O)C[C@]12C [Re, ginsenoside Re]	–	–

The next lines start with the compound.

SMILES	AUC0–t [1]	AUC(0-t) [1]	AUC(0-inf) [1]	Cmax [1]	Tmax [1]	half-life [1]	time in which the maximum plasma concentration was achieved ([1]; rats)	AUC0–t and Cmax, steamed versus raw group ([1]; oral dose of raw and steamed P. notoginseng aqueous extracts, rats)	detection in rat plasma ([1]; after oral administration of P. notoginseng extracts, rats, listed as GRg5)	bioavailability [2]
CC(C)=CCC[C@](C)(O[C@@H]1O[C@H](CO)[C@@H](O)[C@H](O)[C@H]1O)[C@H]1CC[C@]2(C)[C@@H]1[C@H](O)C[C@@H]1[C@@]3(C)CC[C@H](O)C(C)(C)[C@@H]3[C@@H](O[C@@H]3O[C@H](CO)[C@@H](O)[C@H](O)[C@H]3O)C[C@]12C [Rg1, ginsenoside Rg1]	176.63 ± 42.49 ng/h/mL	808 ± 382 ng·h/mL	861 ± 355 ng·h/mL	66.7 ± 32.8 ng/mL	9.33 ± 2.07 h	7.92 ± 6.73 h	≤ 9.33 h	–	–	–
CC(C)=CC/C=C(\C)[C@H]1CC[C@]2(C)[C@@H]1[C@H](O)C[C@@H]1[C@@]3(C)CC[C@H](O[C@@H]4O[C@H](CO)[C@@H](O)[C@H](O)[C@H]4O[C@@H]4O[C@H](CO)[C@@H](O)[C@H](O)[C@H]4O)C(C)(C)[C@@H]3CC[C@]12C [Rg5, ginsenoside Rg5]	–	–	–	–	–	–	–	–	could not be detected	0.67%
